Assay [1] has as its target Cholinesterase (Equus caballus) (UniProt P81908). The assay can be described thus: Inhibition of BuChE in equine serum using butyrylthiocholine chloride as substrate at 500 uM preincubated with enzyme for 10 mins prior to substrate challenge for 15 mins by Ellman's method. The method, boiled down:
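The compound was added from DMSO (1% final) at 0.5 mM final. Enzyme and compound were preincubated for 10 min at 25 °C, then incubated for 15 min at 25 °C, and absorbance was read at 405 nm. Blanks lacked enzyme or substrate.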

Assay [2] can be described thus: Inhibition of electric eel AChE type VI-S using acetylthiocholine iodide as substrate preincubated with enzyme for 10 mins prior to substrate challenge for 15 mins by Ellman's method. Details: species or system Electrophorus electricus. The essentials:
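Enzyme was EeAChE at 0.5 U/mg or equine BuChE at 3.4 U/mg, diluted in Tris-HCl with 0.1% BSA. Eight to ten serial dilutions were preincubated for 10 min at 25 °C, then incubated for 15 min at 25 °C, and read at 405 nm in triplicate. IC50 came from linear regression.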
For orientation: DTNB colorimetry detects thiols as they appear.

The target in the next assay is Cholinesterase (Equus caballus, UniProt P81908). The assay can be described thus: Inhibition of BuChE in equine serum using butyrylthiocholine chloride as substrate preincubated with enzyme for 10 mins prior to substrate challenge for 15 mins by Ellman's method.

The structures appear in SMILES notation. Structures can show the parent of a compound that is named as a salt.

Sequence of Cholinesterase (P81908 whole entry): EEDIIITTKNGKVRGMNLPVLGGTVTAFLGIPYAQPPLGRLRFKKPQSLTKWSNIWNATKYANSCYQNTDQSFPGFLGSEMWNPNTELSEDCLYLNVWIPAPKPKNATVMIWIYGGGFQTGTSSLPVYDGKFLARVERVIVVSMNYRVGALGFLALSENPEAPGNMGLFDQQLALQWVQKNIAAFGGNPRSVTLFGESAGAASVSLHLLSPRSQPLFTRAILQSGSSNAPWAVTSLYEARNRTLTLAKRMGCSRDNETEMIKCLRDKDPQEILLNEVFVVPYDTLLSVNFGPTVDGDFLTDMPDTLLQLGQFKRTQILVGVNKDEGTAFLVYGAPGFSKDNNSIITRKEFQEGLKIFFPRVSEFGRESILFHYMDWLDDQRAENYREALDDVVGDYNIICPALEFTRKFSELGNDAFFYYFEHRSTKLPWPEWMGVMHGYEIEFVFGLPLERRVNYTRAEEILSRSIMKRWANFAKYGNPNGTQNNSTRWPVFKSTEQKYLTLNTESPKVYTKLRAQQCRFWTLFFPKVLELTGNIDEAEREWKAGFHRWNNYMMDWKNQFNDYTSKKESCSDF
Sequence of Cholinesterase (Equus caballus) (P81908 whole entry): as above

As to `Cc1c2c(nn1-c1ccc(-c3nc4cncnc4[nH]3)cc1)-c1ccccc1S(=O)(=O)N2C`, in assay [1], the inhibition (commonly the relative decrease from the control value, in per cent) amounted to 35.5%. For the same compound, in assay [2], the IC50 – broadly, the concentration at which inhibition is half-maximal – is 1950 nM.
In the case of `CN1c2c(nn(-c3ccc(-c4nc5cc(Cl)ccc5[nH]4)cc3)c2-c2ccccc2)-c2ccccc2S1(=O)=O`, the IC50 against Cholinesterase was found to be 9940 nM; in assay [2], 3020 nM.
`Cc1ccc2[nH]c(-c3ccc(-n4nc5c(c4-c4ccccc4)N(C)S(=O)(=O)c4ccccc4-5)cc3)nc2c1`: the inhibition in assay [1] stood at 31.8%. For the same compound, in assay [2], half-maximal inhibition (IC50) required 122 nM.
In assay [1], `CN1c2c(nn(-c3ccc(-c4nc5ccccc5o4)cc3)c2-c2ccccc2)-c2ccccc2S1(=O)=O` yielded an inhibition of 36.5%. In assay [2], this compound came in with a 50% inhibitory concentration (IC50) of 54 nM.
On to `CN1c2c(nn(-c3ccc(-c4nc5cc(Br)ccc5[nH]4)cc3)c2-c2ccccc2)-c2ccccc2S1(=O)=O`, for which the IC50 on Cholinesterase was found to be 3230 nM; in assay [2], 6900 nM.
Consider `COc1cc2c(cc1OC)C(=O)C(CC1CCN(Cc3ccccc3)CC1)C2` (configuration not stated) [DONEPEZIL HYDROCHLORIDE], for which the midpoint of inhibition in assay [2], the IC50, lay at 32 nM.
For the compound `CN1c2c(nn(-c3ccc(-c4nc5cncnc5[nH]4)cc3)c2-c2ccccc2)-c2ccccc2S1(=O)=O`, the IC50 against Cholinesterase came to 1330 nM; in assay [2], 5220 nM.
With `Cc1c2c(nn1-c1ccc(-c3nc4ccccc4[nH]3)cc1)-c1ccccc1S(=O)(=O)N2C`, the IC50 is 43 nM against Cholinesterase and 2910 nM in assay [2].
The corresponding values for `Cc1c2c(nn1-c1ccc(-c3nc4cc(Br)ccc4[nH]3)cc1)-c1ccccc1S(=O)(=O)N2C` are 49 nM and 541 nM.
The compound `COc1ccc2[nH]c(-c3ccc(-n4nc5c(c4-c4ccccc4)N(C)S(=O)(=O)c4ccccc4-5)cc3)nc2c1` showed an inhibition in assay [1] of 37.3%. In assay [2], this compound showed an IC50 of 7130 nM.
With `Cc1cc2nc(-c3ccc(-n4nc5c(c4C)N(C)S(=O)(=O)c4ccccc4-5)cc3)[nH]c2cc1C`, the IC50 against Cholinesterase stood at 273 nM; in assay [2], 41 nM.
Take `CCOC(=O)c1ccc2[nH]c(-c3ccc(-n4nc5c(c4C)N(C)S(=O)(=O)c4ccccc4-5)cc3)nc2c1`: the inhibition in assay [1] was 29.5%. Half-maximal inhibition in assay [2] (IC50) was put at 993 nM.
Compound `Cc1c2c(nn1-c1ccc(-c3nc4cc(Cl)ccc4[nH]3)cc1)-c1ccccc1S(=O)(=O)N2C` showed an inhibition in assay [1] of 38.7%. In assay [2], this compound came in with an IC50 of 1020 nM.
`Cc1cc2nc(-c3ccc(-n4nc5c(c4-c4ccccc4)N(C)S(=O)(=O)c4ccccc4-5)cc3)[nH]c2cc1C` gave an inhibition in assay [1] of 34.1%. The compound also registered an IC50 in assay [2] of 3820 nM.
Regarding `Cc1c2c(nn1-c1ccc(-c3nc4cc(C(=O)O)ccc4[nH]3)cc1)-c1ccccc1S(=O)(=O)N2C`, the IC50 at Cholinesterase stood at 26 nM; in assay [2], 1130 nM.
For `Cc1ccc2[nH]c(-c3ccc(-n4nc5c(c4C)N(C)S(=O)(=O)c4ccccc4-5)cc3)nc2c1`, the IC50 is 41 nM against Cholinesterase and 7530 nM in assay [2].
Take `CN1c2c(nn(-c3ccc(-c4nc5ccccc5[nH]4)cc3)c2-c2ccccc2)-c2ccccc2S1(=O)=O`: the IC50 is 43 nM on Cholinesterase and 11 nM in assay [2].
As for `COc1ccc2[nH]c(-c3ccc(-n4nc5c(c4C)N(C)S(=O)(=O)c4ccccc4-5)cc3)nc2c1`, the IC50 on Cholinesterase amounted to 6920 nM; in assay [2], 1140 nM.
`Cc1c2c(nn1-c1ccc(-c3nc4ccccc4o3)cc1)-c1ccccc1S(=O)(=O)N2C`: the IC50 against Cholinesterase came out at 17 nM; in assay [2], 6920 nM.
Regarding `CCOC(=O)c1ccc2[nH]c(-c3ccc(-n4nc5c(c4-c4ccccc4)N(C)S(=O)(=O)c4ccccc4-5)cc3)nc2c1`, the IC50 against Cholinesterase amounted to 180 nM; in assay [2] it was 13 nM.
Consider `CN1c2c(nn(-c3ccc(-c4nc5cc(C(=O)O)ccc5[nH]4)cc3)c2-c2ccccc2)-c2ccccc2S1(=O)=O`, for which the values for the half-maximal inhibitory concentration (IC50) (on Cholinesterase; in assay [2]) were 4620 nM and 6110 nM, respectively.
The compound `CN1c2c(nn(-c3ccc(-c4nc5cc([N+](=O)[O-])ccc5[nH]4)cc3)c2-c2ccccc2)-c2ccccc2S1(=O)=O` returned an inhibition in assay [1] of 30.7%. Besides, in assay [2], the IC50 was 7940 nM.
Take `Cc1c2c(nn1-c1ccc(-c3nc4cc([N+](=O)[O-])ccc4[nH]3)cc1)-c1ccccc1S(=O)(=O)N2C`: in assay [1], the inhibition turned out to be 38.5%. Besides, the IC50 in assay [2] was 492 nM.
Turning to `CN(C)C(=O)Oc1cccc([N+](C)(C)C)c1` [NEOSTIGMINE], the IC50 was 49600 nM on Cholinesterase and 22200 nM in assay [2].
